In ChEMBL document CHEMBL3085682, “Santacruzamate A, a potent and selective histone deacetylase inhibitor from the Panamanian marine cyanobacterium cf. Symploca sp” (J Nat Prod, 2013):
“And” between values parts separate entries of the source, which are not always exact repeats. Equal entries are not always repeated. The source made the active and inactive calls. The calls are words filed in the database; no cut-off is given here.

How the values were obtained:
Histone deacetylase 4 [1] = target: T1, Histone deacetylase 4 (Homo sapiens, UniProt P56524); assay: Inhibition of human recombinant HDAC4 after 30 mins by fluorescence assay
T1 sequence (P56524 whole entry): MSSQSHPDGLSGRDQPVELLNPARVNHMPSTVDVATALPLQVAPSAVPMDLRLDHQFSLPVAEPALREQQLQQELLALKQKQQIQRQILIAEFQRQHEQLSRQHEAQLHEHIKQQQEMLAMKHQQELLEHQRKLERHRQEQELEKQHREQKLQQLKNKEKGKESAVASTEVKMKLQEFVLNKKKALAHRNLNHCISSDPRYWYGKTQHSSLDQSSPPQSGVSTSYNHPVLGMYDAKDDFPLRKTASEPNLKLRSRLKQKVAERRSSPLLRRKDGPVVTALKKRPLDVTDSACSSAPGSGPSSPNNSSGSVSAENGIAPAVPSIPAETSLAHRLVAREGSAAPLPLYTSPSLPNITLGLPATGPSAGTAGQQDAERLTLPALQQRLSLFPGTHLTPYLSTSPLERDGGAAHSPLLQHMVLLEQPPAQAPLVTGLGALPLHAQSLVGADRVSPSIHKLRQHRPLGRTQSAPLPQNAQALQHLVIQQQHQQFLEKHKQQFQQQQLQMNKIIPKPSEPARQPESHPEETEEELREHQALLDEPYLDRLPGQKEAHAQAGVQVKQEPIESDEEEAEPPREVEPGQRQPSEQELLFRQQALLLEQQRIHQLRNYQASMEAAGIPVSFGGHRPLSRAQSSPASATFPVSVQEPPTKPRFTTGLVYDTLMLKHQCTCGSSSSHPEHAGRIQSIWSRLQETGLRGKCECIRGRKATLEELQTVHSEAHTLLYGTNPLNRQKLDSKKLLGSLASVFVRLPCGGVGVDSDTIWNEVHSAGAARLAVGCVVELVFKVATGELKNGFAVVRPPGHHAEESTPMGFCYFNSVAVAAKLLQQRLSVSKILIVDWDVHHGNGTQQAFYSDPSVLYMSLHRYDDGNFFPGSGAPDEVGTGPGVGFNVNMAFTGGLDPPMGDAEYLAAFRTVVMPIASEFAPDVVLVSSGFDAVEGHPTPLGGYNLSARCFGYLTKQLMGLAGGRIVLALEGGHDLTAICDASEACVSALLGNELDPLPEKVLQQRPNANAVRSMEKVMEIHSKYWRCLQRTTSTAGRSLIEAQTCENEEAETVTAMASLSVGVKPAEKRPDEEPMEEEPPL
Procedure, shortened: (§1)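 Human recombinant HDAC isozyme with fluorogenic kit substrate, incubated with inhibitor 30 min at 37 °C. Deacetylation stopped by developer containing trichostatin A (1 μM final), then 15 min at room temperature. Fluorescence read at excitation 360 nm, emission 460 nm; percent inhibition, IC50 from nonlinear regression over varying concentrations; SAHA control.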

Histone deacetylase 2 = Histone deacetylase 2 (Homo sapiens, UniProt Q92769); assay: Inhibition of human recombinant HDAC2 after 30 mins by fluorescence assay
Histone deacetylase 2, sequence (Q92769 whole entry): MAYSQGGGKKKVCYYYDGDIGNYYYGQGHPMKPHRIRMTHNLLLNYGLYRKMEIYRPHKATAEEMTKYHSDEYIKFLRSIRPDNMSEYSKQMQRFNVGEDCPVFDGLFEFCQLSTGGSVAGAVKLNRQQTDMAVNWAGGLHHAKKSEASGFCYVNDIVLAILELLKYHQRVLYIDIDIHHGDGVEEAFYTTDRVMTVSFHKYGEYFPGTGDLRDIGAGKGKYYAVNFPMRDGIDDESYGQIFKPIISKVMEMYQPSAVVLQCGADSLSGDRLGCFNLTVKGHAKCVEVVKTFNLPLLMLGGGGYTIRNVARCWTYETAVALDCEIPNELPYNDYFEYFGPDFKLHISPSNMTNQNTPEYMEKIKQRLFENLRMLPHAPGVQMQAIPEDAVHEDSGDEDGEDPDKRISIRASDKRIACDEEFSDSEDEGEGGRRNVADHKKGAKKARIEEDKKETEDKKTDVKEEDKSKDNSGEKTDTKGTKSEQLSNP

[2] = target: T2, Protein deacetylase HDAC6 (Homo sapiens, UniProt Q9UBN7); assay: Inhibition of human recombinant HDAC6 after 30 mins by fluorescence assay
T2 sequence (Q9UBN7 whole entry): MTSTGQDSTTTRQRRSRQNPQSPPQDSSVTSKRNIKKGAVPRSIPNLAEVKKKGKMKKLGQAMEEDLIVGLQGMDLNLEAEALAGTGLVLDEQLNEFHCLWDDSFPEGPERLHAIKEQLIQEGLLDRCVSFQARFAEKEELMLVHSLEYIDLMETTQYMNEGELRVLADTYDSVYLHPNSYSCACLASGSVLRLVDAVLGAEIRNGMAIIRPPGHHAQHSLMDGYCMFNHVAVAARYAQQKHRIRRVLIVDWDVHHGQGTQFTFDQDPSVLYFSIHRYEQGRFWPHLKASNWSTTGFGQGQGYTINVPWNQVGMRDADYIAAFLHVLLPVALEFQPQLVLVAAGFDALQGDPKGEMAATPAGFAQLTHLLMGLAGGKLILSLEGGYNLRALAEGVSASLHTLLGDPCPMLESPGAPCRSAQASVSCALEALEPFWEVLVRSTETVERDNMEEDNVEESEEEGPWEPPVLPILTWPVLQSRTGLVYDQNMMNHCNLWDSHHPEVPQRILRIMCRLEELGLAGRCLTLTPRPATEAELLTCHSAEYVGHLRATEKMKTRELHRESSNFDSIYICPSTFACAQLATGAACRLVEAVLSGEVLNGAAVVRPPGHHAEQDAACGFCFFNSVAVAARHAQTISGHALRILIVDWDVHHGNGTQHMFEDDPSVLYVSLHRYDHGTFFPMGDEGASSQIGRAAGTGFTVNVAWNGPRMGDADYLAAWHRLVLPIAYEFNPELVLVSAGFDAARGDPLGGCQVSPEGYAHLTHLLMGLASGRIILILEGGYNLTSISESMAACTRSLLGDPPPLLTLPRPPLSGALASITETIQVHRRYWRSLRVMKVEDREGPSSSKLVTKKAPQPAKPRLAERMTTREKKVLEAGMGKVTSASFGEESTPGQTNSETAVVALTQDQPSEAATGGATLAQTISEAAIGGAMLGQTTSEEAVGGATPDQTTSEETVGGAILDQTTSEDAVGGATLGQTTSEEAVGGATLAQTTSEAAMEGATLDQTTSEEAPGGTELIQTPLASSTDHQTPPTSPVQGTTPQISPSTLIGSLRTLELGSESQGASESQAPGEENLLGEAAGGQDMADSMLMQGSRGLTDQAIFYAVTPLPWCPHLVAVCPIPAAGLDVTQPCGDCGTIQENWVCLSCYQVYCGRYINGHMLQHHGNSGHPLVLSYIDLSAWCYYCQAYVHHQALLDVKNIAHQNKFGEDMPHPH

[3] = Cytotoxicity against human HDF after 72 hrs by MTS-PMS assay; conditions: HDF cells
Procedure, shortened: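 Dermal fibroblasts cultured in DMEM/F-12 with 40% FBS and 1% pen/strep; 5000 cells/well allowed to adhere 24 h at 37 °C, 5% CO2, then treated in triplicate at varying concentrations for 72 h. Antiproliferative readout by MTS–PMS; GI50 fitted by nonlinear regression; SAHA positive control.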

HuT78 = assay: Cytotoxicity against human HUT78 cells after 72 hrs by MTS-PMS assay; assay type: functional
Procedure, shortened: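 HuT-78 maintained in Iscove's modified Dulbecco's medium, 20% FBS, 1% pen/strep, 1% L-glutamine; seeded in log phase at 50 000 cells/well, held 4 h at 37 °C, 5% CO2, then dosed in triplicate over a concentration range for 72 h. MTS–PMS readout; GI50 by nonlinear regression; SAHA positive control.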

HCT-116 [4] = assay: Cytotoxicity against human HCT116 cells after 96 hrs by MTS-PMS assay; assay type: functional
Histone deacetylase 4 [5] = target: T1, Histone deacetylase 4; assay: Inhibition of human recombinant HDAC4 at 1 uM after 30 mins by fluorescence assay; procedure, shortened: as §1
HCT-116 [6] = assay: Ratio of IC50 for human HCT116 cells to IC50 for human HUT78 cells; assay type: functional

With `O=C(CCCC(=O)NCCc1ccccc1)NO` the IC50 (Histone deacetylase 4 [1]) was > 1000 nM, the IC50 (Histone deacetylase 2) was 3.5 nM and the IC50 [2] was 386 nM. For the same compound, the GI50 at 72 h [3] was > 100000 nM, the GI50 (HuT78; Homo sapiens, HuT78, 72 h) was 700 nM and the GI50 (HCT-116 [4]; Homo sapiens, HCT-116, 96 h) was 2300 nM. The inhibition (Histone deacetylase 4 [5]) was “Active”.
In the case of `CCOC(=O)NCCCC(=O)NCCc1ccccc1`, the IC50 (Histone deacetylase 4 [1]) is reported as > 1000 nM, the IC50 (Histone deacetylase 2) is reported as 0.112 nM and 0.119 nM and the IC50 [2] is reported as 433 nM and 434 nM. For the same compound, the GI50 at 72 h [3] was > 100000 nM, the GI50 (HuT78) was 1400 nM and the GI50 (HuT78; Homo sapiens, HuT78, 72 h) was 1300 nM. The “Ratio IC50” value (HCT-116 [6]) was 20, the GI50 (HCT-116 [4]) was 29400 nM and the GI50 (HCT-116 [4]; Homo sapiens, HCT-116, 96 h) was 28300 nM. The inhibition (Histone deacetylase 4 [5]) was “Active”.
